We go through two molecules from ChEMBL document CHEMBL4680062, “Structure-property studies of an imidazoquinoline chemotype with antitrypanosomal activity” (RSC Med Chem, 2020).

The structures appear in SMILES notation.

A short description of series [1]: Cmax in NMRI mouse at 10 mg/kg, ip measured up to 24 hrs by LC/MS/MS analysis. It is filed as ADME, organism-based. Further details: route intraperitoneal, dose 10 mg/kg, time <=24; call rule not given here. As to conditions: in vivo. The procedure, abridged: (§1)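 Female NMRI mice (n=3) dosed IP at a target of 10 mg/kg. Vehicle: 1% DMSO and 99% of a 20% Captisol solution in water. Drug levels measured in peripheral blood.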

A short description of series [2]: 1-Octanol-aquoues buffer distribution coefficient, log D of compound at pH 7.4 by UPLC-MS based shake flask method. It is filed as physicochemical. As to conditions: 1-octanol/aqueous buffer.
The nature of series [3]: AUC in NMRI mouse at 10 mg/kg, ip measured up to 24 hrs by LC/MS/MS analysis. In kind it is ADME, organism-based. Details: route intraperitoneal, dose 10 mg/kg, time <=24. Conditions: in vivo. An outline of the steps: as §1
Series [4] can be described thus: Half life in NMRI mouse at 10 mg/kg, ip measured up to 24 hrs by LC/MS/MS analysis. As to conditions: in vivo. In kind it is ADME, organism-based. The procedure, abridged:
as §1

A short description of series [5]: Drug exposure in NMRI mouse blood at 10 mg/kg, ip measured after 4 hrs by LC/MS/MS analysis. Conditions: in vivo. It is filed as ADME, organism-based. An outline of the steps:
as §1

The nature of series [6]: Drug exposure in NMRI mouse brain at 10 mg/kg, ip measured after 4 hrs by LC/MS/MS analysis. In kind it is ADME, organism-based. As to conditions: in vivo.
The nature of series [7]: Intrinsic clearance in human liver microsomes by LC/MS/MS analysis. It is filed as ADME, Microsome. As to conditions: read-out: CLH. On the technique in general: Liver microsomes are vesicles of endoplasmic reticulum, rich in cytochrome P450 enzymes.
A short description of series [8]: Tmax in NMRI mouse at 10 mg/kg, ip measured up to 24 hrs by LC/MS/MS analysis. In kind it is ADME, organism-based. As to conditions: in vivo. An outline of the steps: as §1
Series [9] in a line: Ratio of drug level in brain to plasma in NMRI mouse at 10 mg/kg, ip measured up to 24 hrs by LC/MS/MS analysis. Conditions: brain and plasma, read-out: BPR. In kind it is ADME, organism-based.
Series [10] can be described thus: Intrinsic clearance in Han Wistar rat hepatocytes assessed per million cells at 1 uM by LC/MS/MS analysis. In kind it is ADME, cell-based, Hepatocyte. As to conditions: read-out: CLH.

Take `Cn1c(=O)n(-c2ccc(C(C)(C)C#N)cc2)c2c3cc(-c4cn[nH]c4)ccc3ncc21`: the Cmax (as a rule, the highest concentration seen after dosing) in [1] amounted to 570 ng/mL. In series [2], the log distribution coefficient (logD) (commonly lipophilicity at a set pH, counting ionised and neutral species) amounted to 3. Besides, the area under the curve (AUC) (usually concentration integrated over time) at 24 h in [3] stood at 920 ng·h/mL. Moreover, the half-life (in general, how long it takes for the measured level to halve) in series [4] is 78 min. Moreover, the Drug uptake entry in series [5] and in series [6] was “Not Active” each time. Further, in [7], the microsomal CLint was determined as 38 µL/min/mg. Moreover, the Tmax (commonly the time at which the peak concentration occurs) in series [8] stood at 30 min. The Kp at 24 h in series [9] is 0.026. For the same molecule, the hepatocyte CLint at 1 µM in series [10] came out at 7.9 µL/min/1e6 cells.

Turning to `Cn1c(=O)n(C2CCNCC2)c2c3cc(-c4cn[nH]c4)ccc3ncc21`, the logD in [2] was 0.1. For the same molecule, the microsomal CLint in series [7] was 3 µL/min/mg. For the same molecule, in [10], the hepatocyte CLint at 1 µM was 1 µL/min/1e6 cells.
